Data from article PMC11344153 (Scientific Reports, 2024).

Tests used:
[1] = test system: N-terminal peptide of GPIHBP1; experiment: SPR binding to immobilized N-terminal peptide of GPIHBP1; design: species or system human; conditions: even at concentrations of 1 μM, 25 °C, 20 mM HEPES pH 7.4, 0.15 M NaCl
Procedure, shortened: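 Biacore SPR with 578 RU of biotinylated N-terminal GPIHBP1 peptide captured on the sensor (148.5 fmol/mm2). Analytes were tenfold-diluted pooled nonfasting human plasma, tenfold-diluted lipoprotein-deficient plasma (± 20, 40 or 80 nM purified bovine LPL) or isolated heparin-binding proteins (antithrombin III, protamine, FGF-2). Flow was 20 µl/min at 25 °C in 20 mM HEPES pH 7.4, 0.15 M NaCl.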

[2] = target: T1, LPL (Bos taurus, UniProt P11151); type: binding, bovine; conditions: fluorescence anisotropy, 10 IU/ml heparin in phosphate buffer
T1 sequence (P11151 29-478): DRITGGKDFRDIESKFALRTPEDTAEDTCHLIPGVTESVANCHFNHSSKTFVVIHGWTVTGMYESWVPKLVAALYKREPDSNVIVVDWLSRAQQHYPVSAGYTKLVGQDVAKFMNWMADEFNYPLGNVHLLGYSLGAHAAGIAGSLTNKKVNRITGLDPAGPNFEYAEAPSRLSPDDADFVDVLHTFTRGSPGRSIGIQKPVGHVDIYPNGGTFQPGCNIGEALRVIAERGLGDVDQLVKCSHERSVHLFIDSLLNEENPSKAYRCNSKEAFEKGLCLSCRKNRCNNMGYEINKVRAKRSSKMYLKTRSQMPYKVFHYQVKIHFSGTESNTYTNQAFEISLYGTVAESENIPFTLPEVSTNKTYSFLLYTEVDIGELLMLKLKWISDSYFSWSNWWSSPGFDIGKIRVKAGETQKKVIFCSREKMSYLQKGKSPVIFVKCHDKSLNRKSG
Procedure, shortened: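 N-terminal GPIHBP1 peptide labeled at cysteine with DyLight 488 maleimide, 100 nM, mixed with increasing LPL concentrations in 20 mM phosphate, pH 7.4, 0.15 M NaCl plus 10 IU/ml heparin. Excitation 493 nm, emission 518 nm, with emission polarizer parallel and perpendicular to vertical excitation. Anisotropy change versus LPL concentration fitted to a 1:1 binding model for KD.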

Row | Substance | binding to the immobilized N-terminal domain of GPIHBP1 [1] | effect on the interaction between LPL and the N-terminal domain of GPIHBP1 [2]
1 | FGF-2: heparin binding protein, ICN Biomedicals | no binding | 
2 | antithrombin III | no binding | 
3 | heparin |  | completely blocked the interaction
4 | protamine | no binding | 
